Assay: organ radiation dose estimates, OLINDA 2.0, ICRP-103
Assay type: in vivo, human
Summary of the method: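 Whole-body PET-MR ran as nine scans to 214 min. Organ VOIs were drawn in AMIDE, giving decay-corrected %IA per VOI; remainder = whole body minus measured organs. TIACs came from the EXM exponential model (OLINDA 1.1). Per-participant organ doses were computed in OLINDA 2.0 with 73 kg adult male or 60 kg female models. Effective dose (mSv) = organ absorbed doses × ICRP-103 tissue weighting factors.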

Structure (SMILES): COC(=O)[C@@H](N)CC(=O)Nc1ccc2c(c1)Cc1cc([18F])ccc1-2 [[^18F]RP-115, methyl N^4-(7-[^18F]fluoro-9H-fluoren-2-yl)asparaginate]
- Estimated dose, Thyroid (Female n=4, mean±SD): 0.0239±0.0171 mGy/MBq
- Estimated dose, Urinary bladder wall (Female n=4, mean±SD): 0.0516±0.0371 mGy/MBq
- Estimated dose, Uterus (Female n=4, mean±SD): 0.0573±0.0514 mGy/MBq
- Effective dose (whole body) (M1 (326 MBq)): 6.65 mSv
- Estimated absorbed dose, Adrenals (M1 (326 MBq)): 13.5 mGy
- Estimated absorbed dose, Brain (M1 (326 MBq)): 5.47 mGy
- Estimated absorbed dose, Colon, left (M1 (326 MBq)): 5.63 mGy
- Estimated absorbed dose, Colon, right (M1 (326 MBq)): 4.95 mGy
- Estimated absorbed dose, Esophagus (M1 (326 MBq)): 5.18 mGy
- Estimated absorbed dose, Eyes (M1 (326 MBq)): 2.26 mGy
- Estimated absorbed dose, Gallbladder wall (M1 (326 MBq)): 10.3 mGy
- Estimated absorbed dose, Heart wall (M1 (326 MBq)): 9.25 mGy
- Estimated absorbed dose, Kidneys (M1 (326 MBq)): 70.7 mGy
- Estimated absorbed dose, Liver (M1 (326 MBq)): 17.5 mGy
- Estimated absorbed dose, Lungs (M1 (326 MBq)): 17.0 mGy
- Estimated absorbed dose, Osteogenic cells (M1 (326 MBq)): 2.80 mGy
- Estimated absorbed dose, Pancreas (M1 (326 MBq)): 5.93 mGy
- Estimated absorbed dose, Prostate (M1 (326 MBq)): 3.21 mGy
- Estimated absorbed dose, Rectum (M1 (326 MBq)): 3.35 mGy
- Estimated absorbed dose, Red marrow (M1 (326 MBq)): 3.48 mGy
- Estimated absorbed dose, Salivary glands (M1 (326 MBq)): 2.64 mGy
- Estimated absorbed dose, Small intestine (M1 (326 MBq)): 17.2 mGy
- Estimated absorbed dose, Spleen (M1 (326 MBq)): 24.9 mGy
- Estimated absorbed dose, Stomach wall (M1 (326 MBq)): 5.27 mGy
- Estimated absorbed dose, Testes (M1 (326 MBq)): 2.11 mGy
- Estimated absorbed dose, Thymus (M1 (326 MBq)): 14.7 mGy
- Estimated absorbed dose, Thyroid (M1 (326 MBq)): 4.36 mGy
- Estimated absorbed dose, Urinary bladder wall (M1 (326 MBq)): 3.68 mGy
- Effective dose (whole body) (M2 (289 MBq)): 4.65 mSv
- Estimated absorbed dose, Adrenals (M2 (289 MBq)): 12.3 mGy
- Estimated absorbed dose, Brain (M2 (289 MBq)): 2.94 mGy
- Estimated absorbed dose, Colon, left (M2 (289 MBq)): 5.05 mGy
- Estimated absorbed dose, Colon, right (M2 (289 MBq)): 4.10 mGy
- Estimated absorbed dose, Esophagus (M2 (289 MBq)): 4.39 mGy
- Estimated absorbed dose, Eyes (M2 (289 MBq)): 1.91 mGy
- Estimated absorbed dose, Gallbladder wall (M2 (289 MBq)): 6.09 mGy
- Estimated absorbed dose, Heart wall (M2 (289 MBq)): 33.5 mGy
- Estimated absorbed dose, Kidneys (M2 (289 MBq)): 74.2 mGy
- Estimated absorbed dose, Liver (M2 (289 MBq)): 10.1 mGy
- Estimated absorbed dose, Lungs (M2 (289 MBq)): 2.65 mGy
- Estimated absorbed dose, Osteogenic cells (M2 (289 MBq)): 2.33 mGy
- Estimated absorbed dose, Pancreas (M2 (289 MBq)): 44.4 mGy
- Estimated absorbed dose, Prostate (M2 (289 MBq)): 2.91 mGy
- Estimated absorbed dose, Rectum (M2 (289 MBq)): 2.77 mGy
- Estimated absorbed dose, Red marrow (M2 (289 MBq)): 2.76 mGy
- Estimated absorbed dose, Salivary glands (M2 (289 MBq)): 2.20 mGy
- Estimated absorbed dose, Small intestine (M2 (289 MBq)): 4.04 mGy
- Estimated absorbed dose, Spleen (M2 (289 MBq)): 9.84 mGy
- Estimated absorbed dose, Stomach wall (M2 (289 MBq)): 5.89 mGy
- Estimated absorbed dose, Testes (M2 (289 MBq)): 2.02 mGy
- Estimated absorbed dose, Thymus (M2 (289 MBq)): 5.86 mGy
- Estimated absorbed dose, Thyroid (M2 (289 MBq)): 2.40 mGy
- Estimated absorbed dose, Urinary bladder wall (M2 (289 MBq)): 4.70 mGy
- Effective dose (whole body) (M3 (70.3 MBq)): 1.25 mSv
- Estimated absorbed dose, Adrenals (M3 (70.3 MBq)): 2.34 mGy
- Estimated absorbed dose, Brain (M3 (70.3 MBq)): 0.810 mGy
- Estimated absorbed dose, Colon, left (M3 (70.3 MBq)): 0.970 mGy
- Estimated absorbed dose, Colon, right (M3 (70.3 MBq)): 0.900 mGy
- Estimated absorbed dose, Esophagus (M3 (70.3 MBq)): 1.00 mGy
- Estimated absorbed dose, Eyes (M3 (70.3 MBq)): 0.450 mGy
- Estimated absorbed dose, Gallbladder wall (M3 (70.3 MBq)): 1.53 mGy
- Estimated absorbed dose, Heart wall (M3 (70.3 MBq)): 1.84 mGy
- Estimated absorbed dose, Kidneys (M3 (70.3 MBq)): 12.4 mGy
- Estimated absorbed dose, Liver (M3 (70.3 MBq)): 2.85 mGy
- Estimated absorbed dose, Lungs (M3 (70.3 MBq)): 3.35 mGy
- Estimated absorbed dose, Osteogenic cells (M3 (70.3 MBq)): 0.557 mGy
- Estimated absorbed dose, Pancreas (M3 (70.3 MBq)): 1.15 mGy
- Estimated absorbed dose, Prostate (M3 (70.3 MBq)): 0.724 mGy
- Estimated absorbed dose, Rectum (M3 (70.3 MBq)): 0.702 mGy
- Estimated absorbed dose, Red marrow (M3 (70.3 MBq)): 0.692 mGy
- Estimated absorbed dose, Salivary glands (M3 (70.3 MBq)): 0.536 mGy
- Estimated absorbed dose, Small intestine (M3 (70.3 MBq)): 1.93 mGy
- Estimated absorbed dose, Spleen (M3 (70.3 MBq)): 2.65 mGy
- Estimated absorbed dose, Stomach wall (M3 (70.3 MBq)): 0.984 mGy
- Estimated absorbed dose, Testes (M3 (70.3 MBq)): 0.477 mGy
- Estimated absorbed dose, Thymus (M3 (70.3 MBq)): 1.58 mGy
- Estimated absorbed dose, Thyroid (M3 (70.3 MBq)): 0.830 mGy
- Estimated absorbed dose, Urinary bladder wall (M3 (70.3 MBq)): 2.00 mGy
- Effective dose (whole body) (M4 (153 MBq)): 2.62 mSv
- Estimated absorbed dose, Adrenals (M4 (153 MBq)): 5.67 mGy
- Estimated absorbed dose, Brain (M4 (153 MBq)): 2.17 mGy
- Estimated absorbed dose, Colon, left (M4 (153 MBq)): 2.46 mGy
- Estimated absorbed dose, Colon, right (M4 (153 MBq)): 2.15 mGy
- Estimated absorbed dose, Esophagus (M4 (153 MBq)): 2.06 mGy
- Estimated absorbed dose, Eyes (M4 (153 MBq)): 1.08 mGy
- Estimated absorbed dose, Gallbladder wall (M4 (153 MBq)): 3.76 mGy
- Estimated absorbed dose, Heart wall (M4 (153 MBq)): 3.73 mGy
- Estimated absorbed dose, Kidneys (M4 (153 MBq)): 31.2 mGy
- Estimated absorbed dose, Liver (M4 (153 MBq)): 5.85 mGy
- Estimated absorbed dose, Lungs (M4 (153 MBq)): 5.53 mGy
- Estimated absorbed dose, Osteogenic cells (M4 (153 MBq)): 1.28 mGy
- Estimated absorbed dose, Pancreas (M4 (153 MBq)): 3.39 mGy
- Estimated absorbed dose, Prostate (M4 (153 MBq)): 1.60 mGy
- Estimated absorbed dose, Rectum (M4 (153 MBq)): 1.64 mGy
- Estimated absorbed dose, Red marrow (M4 (153 MBq)): 1.54 mGy
- Estimated absorbed dose, Salivary glands (M4 (153 MBq)): 1.26 mGy
- Estimated absorbed dose, Small intestine (M4 (153 MBq)): 6.45 mGy
- Estimated absorbed dose, Spleen (M4 (153 MBq)): 8.39 mGy
- Estimated absorbed dose, Stomach wall (M4 (153 MBq)): 2.22 mGy
- Estimated absorbed dose, Testes (M4 (153 MBq)): 1.09 mGy
- Estimated absorbed dose, Thymus (M4 (153 MBq)): 5.87 mGy
- Estimated absorbed dose, Thyroid (M4 (153 MBq)): 2.28 mGy
- Estimated absorbed dose, Urinary bladder wall (M4 (153 MBq)): 2.61 mGy
- Effective dose (whole body) (Male n=4, mean±SD): 0.0179±0.0018 mSv/MBq
- Estimated dose, Adrenals (Male n=4, mean±SD): 0.0386±0.0043 mGy/MBq
- Estimated dose, Brain (Male n=4, mean±SD): 0.0132±0.0029 mGy/MBq
- Estimated dose, Esophagus (Male n=4, mean±SD): 0.0147±0.0011 mGy/MBq
- Estimated dose, Eyes (Male n=4, mean±SD): 0.00678±0.00029 mGy/MBq
- Estimated dose, Gallbladder wall (Male n=4, mean±SD): 0.0248±0.0048 mGy/MBq
- Estimated dose, Heart wall (Male n=4, mean±SD): 0.0488±0.0449 mGy/MBq
- Estimated dose, Kidneys (Male n=4, mean±SD): 0.214±0.034 mGy/MBq
- Estimated dose, Left colon (Male n=4, mean±SD): 0.0162±0.0017 mGy/MBq
- Estimated dose, Liver (Male n=4, mean±SD): 0.0419±0.0082 mGy/MBq
- Estimated dose, Lungs (Male n=4, mean±SD): 0.0363±0.0193 mGy/MBq
- Estimated dose, Osteogenic cells (Male n=4, mean±SD): 0.00825±0.00031 mGy/MBq
- Estimated dose, Pancreas (Male n=4, mean±SD): 0.0527±0.0676 mGy/MBq
- Estimated dose, Prostate (Male n=4, mean±SD): 0.0102±0.0003 mGy/MBq
- Estimated dose, Rectum (Male n=4, mean±SD): 0.0101±0.0005 mGy/MBq
- Estimated dose, Red marrow (Male n=4, mean±SD): 0.0101±0.0005 mGy/MBq
- Estimated dose, Right colon (Male n=4, mean±SD): 0.0141±0.0010 mGy/MBq
- Estimated dose, Salivary Glands (Male n=4, mean±SD): 0.00791±0.0003 mGy/MBq
- Estimated dose, Small intestine (Male n=4, mean±SD): 0.0341±0.0169 mGy/MBq
- Estimated dose, Spleen (Male n=4, mean±SD): 0.0508±0.0194 mGy/MBq
- Estimated dose, Stomach wall (Male n=4, mean±SD): 0.0163±0.0029 mGy/MBq
- Estimated dose, Testes (Male n=4, mean±SD): 0.00684±0.00028 mGy/MBq
- Estimated dose, Thymus (Male n=4, mean±SD): 0.0316±0.0122 mGy/MBq
- Estimated dose, Thyroid (Male n=4, mean±SD): 0.0121±0.0028 mGy/MBq
- Estimated dose, Urinary bladder wall (Male n=4, mean±SD): 0.0183±0.0073 mGy/MBq

Source: article PMC13170702 (Nuclear medicine and biology, 2025)
